In general, Ki refers to the dissociation constant of the complex between target and ligand, obtained from inhibition or displacement. What is called half-life is how long it takes for the measured level to halve.

One series has as its target D(2) dopamine receptor (Homo sapiens, UniProt P14416). The series is described as follows: Displacement of [3H]-raclopride from human D2L receptor expressed in HEK293 cell membranes after 1 hr by microbeta counting method.
Series [1] deals with T1, 5-hydroxytryptamine receptor 1A (Homo sapiens, UniProt P08908).
T1 sequence (P08908 whole entry): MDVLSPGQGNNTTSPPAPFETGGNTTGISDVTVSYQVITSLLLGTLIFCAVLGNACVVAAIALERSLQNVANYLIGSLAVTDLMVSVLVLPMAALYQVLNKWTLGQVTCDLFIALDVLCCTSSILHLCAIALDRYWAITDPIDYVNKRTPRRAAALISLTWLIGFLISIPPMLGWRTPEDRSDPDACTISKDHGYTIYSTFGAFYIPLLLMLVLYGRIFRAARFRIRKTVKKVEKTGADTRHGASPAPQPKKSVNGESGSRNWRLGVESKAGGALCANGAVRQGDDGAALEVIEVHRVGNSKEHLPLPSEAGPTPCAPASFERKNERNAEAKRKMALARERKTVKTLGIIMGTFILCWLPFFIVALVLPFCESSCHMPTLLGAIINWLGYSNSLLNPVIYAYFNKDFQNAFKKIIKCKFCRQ
Nature of the series: Displacement of [3H]-8-OH-DPAT from human 5-HT1A receptor expressed in HEK293 cell membranes after 1 hr by microbeta counting method. A general note: Loss of bound radioactivity is the signal in a displacement assay; it reports binding, not function.

Series [2] deals with 5-hydroxytryptamine receptor 7 (Homo sapiens, UniProt P34969). The series is described as follows: Displacement of [3H]-5-carboxamidotryptamine from human 5-HT7B receptor expressed in HEK293 cell membranes after 1 hr by microbeta counting method.
5-hydroxytryptamine receptor 7, sequence (P34969 whole entry): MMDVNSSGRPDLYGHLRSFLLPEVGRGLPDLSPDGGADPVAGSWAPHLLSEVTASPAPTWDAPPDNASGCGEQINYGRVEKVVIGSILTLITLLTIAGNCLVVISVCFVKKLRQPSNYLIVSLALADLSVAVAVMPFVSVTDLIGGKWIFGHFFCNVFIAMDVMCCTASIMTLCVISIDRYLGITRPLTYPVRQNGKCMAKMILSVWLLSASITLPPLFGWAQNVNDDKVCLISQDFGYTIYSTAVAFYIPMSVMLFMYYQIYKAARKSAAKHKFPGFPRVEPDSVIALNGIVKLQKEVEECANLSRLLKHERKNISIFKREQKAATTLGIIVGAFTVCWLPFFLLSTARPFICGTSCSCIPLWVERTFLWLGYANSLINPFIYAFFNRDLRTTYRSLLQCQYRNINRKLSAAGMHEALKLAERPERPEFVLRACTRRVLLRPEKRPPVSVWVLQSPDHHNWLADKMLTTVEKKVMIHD
For series [3], the system named is HepG2. The series is described as follows: Cytotoxicity against human HepG2 cells assessed as reduction in cell viability at 10 uM after 72 hrs by MTS assay. Format: cell-based. Conditions: hepg2, 72 h. The gist of the method: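 Cells exposed to test compound across 0.1–100 μM (four concentrations) for 72 h. Viability read by MTS assay, absorbance at 490 nm. Positive controls: doxorubicin 1 μM for both lines, plus CCCP 10 μM for HepG2 only. Significance versus negative control assessed by one-way ANOVA with Bonferroni's test.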
For orientation: Formazan colour is commonly taken as a measure of viable cells.

For series [4], the system named is HEK293. Nature of the series: Cytotoxicity against HEK293 cells assessed as reduction in cell viability after 72 hrs by MTS assay. Conditions: human, hek293, 72 h.
Series [5] can be described thus: Drug metabolism in CD-1 mouse liver microsomes after 120 mins by UPLC-MS analysis. Format: ADME, microsome. The settings on record: for metabolised at 2 h: CD-1, mouse, liver microsomes, read-out: Drug metabolism. An outline of the steps:
(§1)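 Mouse liver microsomes with NADPH regeneration system; incubation followed by UPLC-MS with ion fragmentation. Percent substrate remaining read after 120 min; t1/2 and hepatic intrinsic clearance calculated.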
(In general: Liver microsomes are a subcellular fraction often used to study metabolism.)

A short description of series [6]: Metabolic stability in CD-1 mouse liver microsomes assessed as parent compound remaining after 120 mins by UPLC-MS analysis. Type of series: ADME, microsome. The settings on record: 2 h. The gist of the method: as §1
The nature of series [7]: Half life in CD-1 mouse liver microsomes by UPLC-MS analysis. Format: ADME, microsome. The settings on record: for t1/2: mouse, microsomes. An outline of the steps:
as §1

A short description of series [8]: Intrinsic clearance in CD-1 mouse liver microsomes by UPLC-MS analysis. Type of series: ADME, microsome. The settings on record: read-out: CLH. An outline of the steps:
as §1

For series [9], the system named is HepG2. The series is described as follows: Cytotoxicity against human HepG2 cells assessed as reduction in cell viability at 100 uM after 72 hrs by MTS assay. Type of series: cell-based. The settings on record: hepg2, 72 h. The gist of the method: (§2)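 Viability by MTS, absorbance at 490 nm, after 72 h exposure at 0.1–100 μM; doxorubicin 1 μM as positive control. HepG2 only: CCCP 10 μM as additional control. Significance versus negative control by one-way ANOVA with Bonferroni test.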

The test system of series [10] is HEK293. Nature of the series: Cytotoxicity against HEK293 cells assessed as reduction in cell viability at 100 uM after 72 hrs by MTS assay. Format: cell-based. The settings on record: human, hek293, 72 h. An outline of the steps: as §2
For series [11], the system named is HepG2. Nature of the series: Cytotoxicity against human HepG2 cells assessed as reduction in cell viability at 0.1 to 10 uM after 72 hrs by MTS assay. Type of series: cell-based. The settings on record: hepg2, 72 h. The gist of the method: as §2
In series [12] the test system is HEK293. The series is described as follows: Cytotoxicity against HEK293 cells assessed as reduction in cell viability at 0.1 to 10 uM after 72 hrs by MTS assay. Type of series: cell-based. The settings on record: human, hek293, 72 h. The gist of the method:
as §2

Series [13] has as its system HepG2. Nature of the series: Cytotoxicity against human HepG2 cells assessed as reduction in cell viability at 1 uM after 72 hrs by MTS assay. Format: cell-based. The settings on record: hepg2, 72 h. An outline of the steps: as §2
Series [14] concerns HEK293. The series is described as follows: Cytotoxicity against HEK293 cells assessed as reduction in cell viability at 1 uM after 72 hrs by MTS assay. Format: cell-based. The settings on record: human, hek293, 72 h. An outline of the steps: as §2
A further series is filed under the species Homo sapiens. The series is described as follows: Selectivity ratio of Ki for 5-HT1A receptor (unknown origin) to Ki for 5-HT7 receptor (unknown origin). The gist of the method:
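Competition binding on membranes of HEK-293 cells stably expressing human 5-HT1A or 5-HT7b receptors. 5-HT1A used 2.5 nM [3H]-8-OH-DPAT at room temperature; 5-HT7b used 0.8 nM [3H]-5-CT at 37 °C. Both ran 1 h, with 10 μM 5-HT for nonspecific binding. Seven concentrations (10–10–10–4 M) were tested in triplicate, with filtration read-out.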

Each structure is given as a SMILES string.

D(2) dopamine receptor, sequence (P14416 whole entry): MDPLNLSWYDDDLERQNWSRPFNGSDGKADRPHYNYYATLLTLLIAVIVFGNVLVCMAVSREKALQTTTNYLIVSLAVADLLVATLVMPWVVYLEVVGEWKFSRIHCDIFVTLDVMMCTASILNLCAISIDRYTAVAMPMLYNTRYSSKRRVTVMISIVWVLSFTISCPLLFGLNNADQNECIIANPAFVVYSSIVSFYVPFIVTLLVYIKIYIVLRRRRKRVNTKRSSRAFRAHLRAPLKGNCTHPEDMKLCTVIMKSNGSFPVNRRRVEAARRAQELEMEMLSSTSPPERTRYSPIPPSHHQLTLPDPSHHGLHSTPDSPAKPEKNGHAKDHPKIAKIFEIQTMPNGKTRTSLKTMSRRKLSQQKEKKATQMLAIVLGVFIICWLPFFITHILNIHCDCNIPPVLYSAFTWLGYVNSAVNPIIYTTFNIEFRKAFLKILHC

Regarding `CC1(c2ccc(F)cc2)NC(=O)N(CC(O)CN2CCC(Oc3ccc(Cl)cc3)CC2)C1=O` (configuration not stated), the values for the Ki (on D(2) dopamine receptor; in series [1]; in series [2]) were 4120 nM, 21500 nM and 172 nM, respectively.

Regarding `N#CC(C#N)=NNc1cccc(Cl)c1` [CARBONYL CYANIDE M-CHLOROPHENYLHYDRAZONE], the Activity entry in the series on HepG2 [3] and with HEK293 [4] was “Toxic” in each case.

Regarding `COc1ccccc1N1CCN(CC(O)CN2C(=O)NC(C)(c3ccc4ccccc4c3)C2=O)CC1` (configuration not stated), the figures for the Ki (on D(2) dopamine receptor; in series [1]; in series [2]) were 153 nM, 128 nM and 3 nM, respectively. The metabolised at 2 h in [5] fell in the range of 65 to 70%. Also, in [6], the Stability is recorded as 70%. Also, the t1/2 in series [7] amounted to 1.04 h. The CLint scaled in series [8] amounted to 43.4 mL/min/kg. The Activity entry in the series on HepG2 [9] is “Toxic”; in the series with HEK293 [10], “Toxic”; in the series on HepG2 [11], “Non-Toxic”; with HEK293 [12], “Non-Toxic”.

With `CC1(c2cccc3ccccc23)NC(=O)N(CC(O)CN2CCN(C(c3ccccc3)c3ccccc3)CC2)C1=O` (configuration not stated), the Ki at D(2) dopamine receptor is 273 nM; in series [1] it was 413000 nM; in series [2], 224 nM.

On to `COc1cccc2c1C(=O)c1c(O)c3c(c(O)c1C2=O)C[C@@](O)(C(=O)CO)C[C@@H]3O[C@H]1C[C@H](N)[C@H](O)[C@H](C)O1` [DOXORUBICIN], for which the Activity result with HepG2 [13] and in the series with HEK293 [14] was “Toxic” each time.

On to `CC1(C)NC(=O)N(CC(O)CN2CCN(C(c3ccccc3)c3ccccc3)CC2)C1=O` (configuration not stated), for which the inhibitory constant (Ki) on D(2) dopamine receptor came to 1150 nM; in [1], 15100 nM; in series [2], 824 nM.

For `COc1ccccc1N1CCN(CC(O)CN2C(=O)NC(C)(C)C2=O)CC1` (configuration not stated), the inhibition constant (Ki) on D(2) dopamine receptor was 2130 nM; in series [1], 489 nM; in series [2], 125 nM.

Take `CC1(c2ccc(F)cc2)NC(=O)N(CC(O)CN2CCN(c3cccc4ccccc34)CC2)C1=O` (configuration not stated): the Ki on D(2) dopamine receptor was determined as 295 nM; in series [1] it was 19 nM; in series [2] it was 11 nM. Further, the metabolised at 2 h in [5] is 65 to 70%. Also, in series [6], the Stability came to 65%. This compound also returned a t1/2 in [7] of 0.75 h. Further, the CLint scaled in series [8] stood at 60.3 mL/min/kg. In addition, the Activity entry in the series with HepG2 [9] is reported as “Toxic”; in the series with HEK293 [10] it was “Toxic”; in the series with HepG2 [11] it was “Non-Toxic”; in the series with HEK293 [12], “Non-Toxic”.

With `CC1(c2ccc(F)cc2)NC(=O)N(CC(O)CN2CCC(Oc3ccccc3)CC2)C1=O` (configuration not stated), the inhibitory constant (Ki) came out at 4350 nM at D(2) dopamine receptor, 5210 nM in [1] and 165 nM in series [2].

Regarding `CC1(c2ccc(F)cc2)NC(=O)N(CC(O)CN2CCc3ccccc3C2)C1=O` (configuration not stated), the inhibition constant (Ki) at D(2) dopamine receptor is 5850 nM; in [1], 1550 nM; in [2] it was 888 nM.

For the compound `CC1(c2ccc(F)cc2)NC(=O)N(CC(O)CN2CCN(Cc3ccccc3)CC2)C1=O` (configuration not stated), the inhibition constant (Ki) at D(2) dopamine receptor is 20000 nM; in [1], 378000 nM; in [2] it was 2080 nM.

`CC1(c2ccc3ccccc3c2)NC(=O)N(CC(O)CN2CCN(c3ccccc3C#N)CC2)C1=O` (configuration not stated): the inhibitory constant (Ki) stood at 264 nM at D(2) dopamine receptor, 129 nM in [1] and 3 nM in series [2].

For the compound `CC1(C)NC(=O)N(CC(O)CN2CCN(c3ccccc3C#N)CC2)C1=O` (configuration not stated), the results for the inhibition constant (Ki) (on D(2) dopamine receptor; in [1]; in series [2]) were 3430 nM, 1160 nM and 209 nM, respectively.

Regarding `CC1(c2ccc(F)cc2)NC(=O)N(CC(O)CN2CCN(Cc3cccc4ccccc34)CC2)C1=O` (configuration not stated), the Ki was 5230 nM at D(2) dopamine receptor, 5580 nM in series [1] and 2170 nM in series [2].

For the compound `CC1(c2ccc(F)cc2)NC(=O)N(CC(O)CN2CCN(C(=O)c3ccccc3)CC2)C1=O` (configuration not stated), the Ki was 10100 nM at D(2) dopamine receptor, 6220 nM in [1] and 3610 nM in series [2].

In the case of `COc1ccccc1N1CCN(CC(O)CN2C(=O)NC(C)(c3cccc4ccccc34)C2=O)CC1` (configuration not stated), the Ki at D(2) dopamine receptor worked out at 256 nM; in series [1], 326 nM; in [2], 5 nM. The compound further registered a Drug metabolism in [5] (mouse, microsomes, 2 h) of 40%. Also, the Stability in series [6] came to 40%. Further, in [7] (CD-1, mouse, liver microsomes), the half-life stood at 1.57 h. Moreover, in series [8], the CLint scaled came to 29 mL/min/kg. Besides, the Activity entry in the series on HepG2 [9] is “Toxic”; in the series on HEK293 [10] it was “Toxic”; in the series on HepG2 [11], “Non-Toxic”; in the series on HEK293 [12] it was “Non-Toxic”.

As to `CC1(c2ccc(F)cc2)NC(=O)N(CC(O)CN2CCN(C(c3ccccc3)c3ccccc3)CC2)C1=O` (configuration not stated), the Ratio Ki in the series filed under Homo sapiens was found to be 71. Also, the Stability in [6] stood at 20%. The compound also had a t1/2 in series [7] of 2.625 h. Moreover, in series [8], the CLint scaled was 17.2 mL/min/kg.

For `CC1(c2cccc3ccccc23)NC(=O)N(CC(O)CN2CCN(c3ccccc3C#N)CC2)C1=O` (configuration not stated), the inhibition constant (Ki) on D(2) dopamine receptor came out at 416 nM; in series [1] it was 1230 nM; in series [2], 19 nM.

These data come from ChEMBL document CHEMBL4257531, “The role of aryl-topology in balancing between selective and dual 5-HT7R/5-HT1A actions of 3,5-substituted hydantoins” (Medchemcomm, 2018).
